Source: article PMC4288442 (Biochemical and biophysical research communications, 2013)
Non-standard residues stand in square brackets, D forms with d. Residues, ends and D or L forms follow the SMILES beside them. Nle = CCCC[C@H](N)C(=O)O

Biological target: wild type (NL4-3) HIV-1 protease (Human immunodeficiency virus type 1 group M subtype B, UniProt P12497)
Assay: FRET-based enzyme inhibition assay, wild type
Type: biochemical
Method in brief: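 Commercial wild-type NL4-3 HIV-1 protease, supplied at 0.3 mg/ml, assayed by FRET with a fluorogenic HIV-1 substrate. Peptide test compounds carry a reduced (-CH2-NH-) bond in place of the labile peptide bond so the protease cannot cleave them. IC50 is the average of three independent experiments, with SD.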

SMILES	IC50
CCCC[C@H](NC(=O)[C@H](C)NC(=O)[C@H](CCC(=O)O)NC(=O)[C@@H](N)Cc1ccccc1)C(=O)O [Compound 7a, Phe-Glu-Ala-Nle] (H-FEA[Nle]-OH)	> 1000 nM
CC(C)C[C@H](NC(=O)[C@@H](NC(=O)[C@@H](N)CCCNC(=N)N)C(C)C)C(=O)O [Compound 7b, Arg-Val-Leu] (H-Arg-Val-Leu-OH)	> 1000 nM
